According to ChEMBL document CHEMBL4138058, “Design and synthesis of novel selective estrogen receptor degradation inducers based on the diphenylheptane skeleton” (Medchemcomm, 2017):
Active and inactive are the calls of the source. The calls are words filed in the database; no cut-off is given here.

Columns and labels:
[1] = biological target: T1, Estrogen receptor (Homo sapiens) (UniProt P03372); test: Downregulation of ERalpha expression in human MCF7 cells at 10 uM after 6 hrs by Western blot method relative to beta-actin; format: cell-based
T1 sequence (whole entry): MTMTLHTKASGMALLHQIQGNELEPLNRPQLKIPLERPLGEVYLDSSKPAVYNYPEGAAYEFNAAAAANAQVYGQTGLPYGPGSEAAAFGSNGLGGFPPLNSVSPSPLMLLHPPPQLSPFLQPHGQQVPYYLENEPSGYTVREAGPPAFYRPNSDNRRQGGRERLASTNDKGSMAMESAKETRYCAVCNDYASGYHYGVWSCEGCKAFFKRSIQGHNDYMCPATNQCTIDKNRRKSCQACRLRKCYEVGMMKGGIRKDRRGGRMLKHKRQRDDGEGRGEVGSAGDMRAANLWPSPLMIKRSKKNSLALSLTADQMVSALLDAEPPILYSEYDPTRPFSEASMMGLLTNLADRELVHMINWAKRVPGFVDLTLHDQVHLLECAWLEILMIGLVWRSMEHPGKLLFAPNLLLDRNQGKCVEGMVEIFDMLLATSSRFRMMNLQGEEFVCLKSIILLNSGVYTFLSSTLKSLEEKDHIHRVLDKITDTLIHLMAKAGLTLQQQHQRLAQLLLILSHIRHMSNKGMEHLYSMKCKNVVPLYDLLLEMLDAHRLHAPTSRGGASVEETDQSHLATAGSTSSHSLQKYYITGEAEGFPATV
Procedure, shortened: (§1)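 MCF-7 cells kept in DMEM with 10% FBS, kanamycin and 10 μg/mL insulin, then exposed to compounds for 6 h. Lysates made in SDS buffer (0.1 M Tris-HCl pH 8.0, 10% glycerol, 1% SDS), boiled, BCA-normalized and run on SDS-PAGE. Blots probed with anti-ERα, AR, AhR or VDR and β-actin or lamin B. Chemiluminescence quantified as target/loading-protein ratio; means ± S.E., n=3.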

Estrogen receptor = biological target: T2, Estrogen receptor (Homo sapiens, UniProt P03372); test: Displacement of Fluormone ES2 Green from full-length untagged human ERalpha expressed in insect cells after 2 hrs by fluorescence polarization assay
T2 sequence (P03372 whole entry): T1 sequence (whole entry)

[2] = biological target: T1, Estrogen receptor (Homo sapiens); test: Downregulation of ERalpha expression in human MCF7 cells at 3 uM after 6 hrs by Western blot method relative to beta-actin; format: cell-based; procedure, shortened: as §1
[3] = biological target: T1, Estrogen receptor (Homo sapiens); test: Downregulation of ERalpha expression in human MCF7 cells at 1 uM after 6 hrs by Western blot method relative to beta-actin; format: cell-based; procedure, shortened: as §1
[4] = biological target: T1, Estrogen receptor (Homo sapiens); test: Displacement of Fluormone ES2 Green from full-length untagged human ERalpha expressed in insect cells at 1 uM after 2 hrs by fluorescence polarization assay
Procedure, shortened: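 Competitive fluorescence polarization binding to ERα run with a commercial kit per manufacturer's instructions. Compounds taken from 10 mM DMSO stock. mP read at 470 nm excitation and 535 nm emission. Fraction bound correlated with mP and plotted against competitor concentration.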

[5] = biological target: T1, Estrogen receptor (Homo sapiens); test: Antagonist activity at GAL4-fused human ERalpha LBD expressed in HEK293 cells assessed as inhibition of 17beta-estradiol-induced transcriptional activation at 10 uM after 16 to 20 hrs by luciferase reporter gene assay relative to control; format: cell-based
Procedure, shortened: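 HEK293 cells grown in phenol red-free DMEM with 10% FBS at 37 °C, 5% CO2. Calcium phosphate co-transfection with GAL4-hERα LBD plasmid, MH100x4-tk-luciferase reporter and β-galactosidase normalization plasmid. Compounds added 8 h post-transfection with 0.3 nM 17β-estradiol; harvested 16–20 h later. Luciferase normalized to β-galactosidase; means of triplicate assays.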

Row | Activity [1] | IC50 (Estrogen receptor) | Activity [2] | Activity [3] | inhibition [4] | inhibition [5] | Compound
1 | 150% | 0.078 µM | 154% | 145% |  |  | CCCC(CCC)(c1ccc(O)c(C)c1)c1ccc(OCCN)c(C)c1
2 | 68% | 0.0049 µM | 83% | 93% |  |  | CCCCCCCCCCCCNCCOc1ccc(C(CCC)(CCC)c2ccc(O)c(C)c2)cc1C
3 | 69% | 0.0024 µM | 112% | 111% |  |  | CCCCCCCCNCCOc1ccc(C(CCC)(CCC)c2ccc(O)c(C)c2)cc1C
4 | 96% |  | 111% | 128% | inactive | 61% | CCCCCCCCCCCCOc1ccc(C(CCC)(CCC)c2ccc(O)c(C)c2)cc1C
5 | 87% | 0.04 µM | 96% | 95% |  |  | CCCC(CCC)(c1ccc(O)c(C)c1)c1ccc(OCC)c(C)c1
6 | 86% | 0.168 µM | 95% | 89% |  |  | CCCCCCOc1ccc(C(CCC)(CCC)c2ccc(O)c(C)c2)cc1C
7 | 105% | 0.4 µM | 105% | 105% |  |  | CCCCCCCCOc1ccc(C(CCC)(CCC)c2ccc(O)c(C)c2)cc1C
8 | 70% | 0.0073 µM | 79% | 80% |  |  | CCCC(CCC)(c1ccc(O)c(C)c1)c1ccc(O)c(C)c1
9 | 106% |  | 120% | 118% | inactive |  | CCCCCCCCCCOc1ccc(C(CCC)(CCC)c2ccc(O)c(C)c2)cc1C
10 | 112% | 0.078 µM | 185% | 185% |  |  | CCCCCCNCCOc1ccc(C(CCC)(CCC)c2ccc(O)c(C)c2)cc1C
11 | 68% | 0.087 µM | 82% | 84% |  |  | CCCCOc1ccc(C(CCC)(CCC)c2ccc(O)c(C)c2)cc1C
12 | 70% | 0.02 µM | 82% | 92% |  |  | CCCCCCCCCCCCCCCCNCCOc1ccc(C(CCC)(CCC)c2ccc(O)c(C)c2)cc1C
13 | 100% | 0.313 µM | 115% | 109% |  |  | CCCC(CCC)(c1ccc(O)c(C)c1)c1ccc(OCCN(C)C)c(C)c1
